# From ChEMBL document CHEMBL5376013, “Design, synthesis and biological evaluation of novel morpholinopyrimidine-5-carbonitrile derivatives as dual PI3K/mTOR inhibitors” (RSC Med Chem, 2024)
# What was measured:
# Type in all cases: functional
# Settings in all cases: read-out: GI
# [1] = tested on: NCI-H460; assay: Antitumor activity against human NCI-H460 cells assessed as growth inhibition at 10 uM relative to control
# Procedure, shortened: (§1)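 After drug addition, plates were incubated 48 h at 37 °C under 5% CO2. Adherent cells were fixed with cold TCA (10% final, 60 min, 4 °C) and suspension cells with 16% final TCA. Staining used 0.4% SRB in 1% acetic acid, solubilized in 10 mM trizma, read at A515. Percent growth was calculated from time-zero, control and treated absorbances.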
# [2] = tested on: SK-MEL-28; assay: Antitumor activity against human SK-MEL-28 cells assessed as growth inhibition at 10 uM relative to control
# Procedure, shortened: (§2)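 Drug exposure 48 h at 37 °C, 5% CO2. Adherent cells fixed with cold TCA (10% final), suspension cells with TCA (16% final). Stained with 0.4% SRB in 1% acetic acid, dissolved in 10 mM Tris, A515. Growth relative to time-zero and untreated control.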
# [3] = tested on: KM12; assay: Antitumor activity against human KM12 cells assessed as growth inhibition at 10 uM relative to control; procedure, shortened: as §1
# [4] = tested on: M14; assay: Antitumor activity against human M14 cells assessed as growth inhibition at 10 uM relative to control; procedure, shortened: as §1
# [5] = tested on: BT-549; assay: Antitumor activity against human BT-549 cells assessed as growth inhibition at 10 uM relative to control; procedure, shortened: as §1
# [6] = tested on: SNB-19; assay: Antitumor activity against human SNB-19 cells assessed as growth inhibition at 10 uM relative to control; procedure, shortened: as §2
# [7] = tested on: OVCAR-3; assay: Antitumor activity against human OVCAR-3 cells assessed as growth inhibition at 10 uM relative to control; procedure, shortened: as §1
# [8] = tested on: OVCAR-4; assay: Antitumor activity against human OVCAR-4 cells assessed as growth inhibition at 10 uM relative to control; procedure, shortened: as §1
# [9] = tested on: HCC 2998; assay: Antitumor activity against human HCC 2998 cells assessed as growth inhibition at 10 uM relative to control; procedure, shortened: as §1
# [10] = tested on: EKVX; assay: Antitumor activity against human EKVX cells assessed as growth inhibition at 10 uM relative to control; procedure, shortened: as §1
# [11] = tested on: PC-3; assay: Antitumor activity against human PC-3 cells assessed as growth inhibition at 10 uM relative to control; procedure, shortened: as §1
# [12] = tested on: OVCAR-5; assay: Antitumor activity against human OVCAR-5 cells assessed as growth inhibition at 10 uM relative to control; procedure, shortened: as §1
# [13] = tested on: UACC-257; assay: Antitumor activity against human UACC-257 cells assessed as growth inhibition at 10 uM relative to control; procedure, shortened: as §2
# [14] = tested on: NCI-H322M; assay: Antitumor activity against human NCI-H322M cells assessed as growth inhibition at 10 uM relative to control; procedure, shortened: as §1
SMILES,inhibition of growth at 10 µM [1],inhibition of growth at 10 µM [2],inhibition of growth at 10 µM [3],inhibition of growth at 10 µM [4],inhibition of growth at 10 µM [5],inhibition of growth at 10 µM [6],inhibition of growth at 10 µM [7],inhibition of growth at 10 µM [8],inhibition of growth at 10 µM [9],inhibition of growth at 10 µM [10],inhibition of growth at 10 µM [11],inhibition of growth at 10 µM [12],inhibition of growth at 10 µM [13],inhibition of growth at 10 µM [14]
N#Cc1c(-c2ccc(Cl)cc2)nc(NN)nc1N1CCOCC1,< 1%,< 1%,< 1%,< 1%,< 1%,< 1%,< 1%,< 1%,< 1%,14.3%,< 1%,< 1%,< 1%,< 1%
CSc1nc(-c2ccc(Cl)cc2)c(C#N)c(N2CCOCC2)n1,< 1%,< 1%,< 1%,< 1%,21.8%,20.1%,< 1%,18.2%,< 1%,15.1%,< 1%,< 1%,< 1%,< 1%
N#Cc1c(-c2ccc(Cl)cc2)nc(N/N=C2/C(=O)Nc3ccc(Cl)cc32)nc1N1CCOCC1,< 1%,< 1%,< 1%,< 1%,< 1%,< 1%,< 1%,< 1%,< 1%,13.9%,< 1%,< 1%,< 1%,< 1%
N#Cc1c(-c2ccc(Cl)cc2)[nH]c(=S)[nH]c1=O,< 1%,< 1%,< 1%,< 1%,< 1%,< 1%,< 1%,< 1%,< 1%,< 1%,< 1%,33.4%,< 1%,< 1%
N#Cc1c(-c2ccc(Cl)cc2)nc(N/N=C/c2cccc(F)c2)nc1N1CCOCC1,< 1%,< 1%,16%,< 1%,< 1%,< 1%,< 1%,< 1%,< 1%,26.2%,14.9%,< 1%,< 1%,< 1%
N#Cc1c(-c2ccc(Cl)cc2)nc(N/N=C2/C(=O)Nc3ccccc32)nc1N1CCOCC1,17.6%,< 1%,< 1%,< 1%,< 1%,< 1%,< 1%,< 1%,< 1%,< 1%,< 1%,< 1%,< 1%,< 1%
N#Cc1c(-c2ccc(Cl)cc2)nc(NN2C(=O)CCC2=O)nc1N1CCOCC1,< 1%,< 1%,< 1%,< 1%,< 1%,< 1%,< 1%,< 1%,< 1%,< 1%,< 1%,< 1%,< 1%,< 1%
